# Test results published in ChEMBL document CHEMBL1145203, “Synthesis of new benzoxazinone derivatives as neuropeptide Y5 antagonists for the treatment of obesity” (J Med Chem, 2005).
# Experiments:
# [1] = target: T1, Neuropeptide Y receptor type 5 (Rattus norvegicus) (UniProt Q63634); assay: Inhibition of PYY effect on forskolin-stimulated cyclic AMP formation in C6 cells expressing rat NPY Y5 receptor; type: functional, cell-based; set-up: concentration or dose not given beside the values; settings: concentration not given here
# T1 sequence (whole entry): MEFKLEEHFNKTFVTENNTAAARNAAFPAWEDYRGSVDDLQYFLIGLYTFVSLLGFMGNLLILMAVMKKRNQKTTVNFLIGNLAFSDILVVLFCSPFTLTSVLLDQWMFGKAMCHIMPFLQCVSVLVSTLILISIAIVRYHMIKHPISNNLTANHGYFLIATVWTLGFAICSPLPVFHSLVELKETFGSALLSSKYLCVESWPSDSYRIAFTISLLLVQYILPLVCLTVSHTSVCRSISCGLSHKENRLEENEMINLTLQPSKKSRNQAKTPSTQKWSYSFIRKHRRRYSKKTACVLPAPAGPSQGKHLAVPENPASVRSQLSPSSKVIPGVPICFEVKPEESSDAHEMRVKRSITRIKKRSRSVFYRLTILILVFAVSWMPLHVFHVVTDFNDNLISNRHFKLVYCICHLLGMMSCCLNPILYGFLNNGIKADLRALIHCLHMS
# Procedure, shortened: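 C6 cells stably expressing rat NPY Y5, grown to 80% confluency in serum-free DMEM with L-glutamine, penicillin and streptomycin. Cells trypsinised 2 h before assay, about 50 000 cells/well. Compounds added with or without PYY; forskolin-stimulated cAMP measured after 30 min by FlashPlate with [125I]succinyl cAMP tracer. Expressed as % cAMP formation versus forskolin controls without PYY; three experiments in duplicate.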
# [2] = target: T2, Neuropeptide Y receptor type 5 (Rattus norvegicus, UniProt Q63634); assay: Inhibition of [125I]PYY binding to the rat NPY Y5 receptor in C6 cells; type: cell-based
# T2 sequence (Q63634 whole entry): T1 sequence (whole entry)
# Procedure, shortened: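 Radioligand [125I]-PYY 100 pM, incubated 2 h at 25 °C. Stopped with ice-cold buffer, filtered and washed, bound radioactivity counted. Nonspecific binding defined with 1 µM pNPY; triplicate.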
SMILES,inhibition [1],IC50 [2]
CCn1c2ccccc2c2cc(NC(=O)CN3CCC(N4C(=O)OCc5c(Cl)cccc54)CC3)ccc21,83.4%,–
O=C(CN1CCC(N2C(=O)OCc3ccccc32)CC1)Nc1ccc2c(c1)C(=O)c1ccccc1-2,–,> 1000 nM
O=C(CN1CCC(N2C(=O)OCc3ccccc32)CC1)Nc1cccc2c1-c1ccccc1C2=O,–,138 nM
N#Cc1ccc(NC(=O)CN2CCC(N3C(=O)OCc4ccccc43)CC2)cc1,88.7%,132 nM
COC(=O)c1ccccc1NC(=O)CN1CCC(N2C(=O)OCc3cccc(C)c32)CC1,–,> 1000 nM
O=C(CN1CCC(N2C(=O)OCc3ccccc32)CC1)Nc1ccc(Cl)cc1,–,300 nM
Cc1cccc2c1N(C1CCN(CC(=O)Nc3ccc4c(c3)-c3ccccc3C4=O)CC1)C(=O)OC2,93.8%,50 nM
COc1cccc2c1N(C1CCN(CC(=O)Nc3ccc4oc5ccccc5c4c3)CC1)C(=O)OC2,23.6%,55.7 nM
Cc1cccc2c1N(C1CCN(CC(=O)Nc3ccc(Cl)cc3)CC1)C(=O)OC2,–,> 1000 nM
Cc1ccc2c(c1)COC(=O)N2C1CCN(CC(=O)Nc2ccc3c(c2)C(=O)c2ccccc2-3)CC1,93.9%,86.7 nM
O=C(CN1CCC(N2C(=O)OCc3ccccc32)CC1)Nc1ccc2c(c1)-c1ccccc1C2=O,100%,23.3 nM
O=C(CN1CCC(N2C(=O)OCc3cc(Cl)ccc32)CC1)Nc1ccc(C2CCCCC2)cc1,98.4%,112 nM
COC(=O)c1ccccc1NC(=O)CN1CCC(N2C(=O)OCc3cc(C)ccc32)CC1,–,> 1000 nM
O=C(CN1CCC(N2C(=O)OCc3cc(Cl)ccc32)CC1)Nc1ccccc1C(=O)c1ccccc1,–,> 1000 nM
O=C(CN1CCC(N2C(=O)OCc3cc(Cl)ccc32)CC1)Nc1ccc2c(c1)-c1ccccc1C2=O,100%,25 nM
O=C(CN1CCC(N2C(=O)OCc3cc(F)ccc32)CC1)Nc1ccc2ncccc2c1,93.3%,–
O=C(CN1CCC(N2C(=O)OCc3ccccc32)CC1)Nc1ccccc1,–,> 1000 nM
Cc1ccc2c(c1)COC(=O)N2C1CCN(CC(=O)Nc2ccc(Oc3ccccc3)cc2)CC1,94.5%,104 nM
O=C(CN1CCC(N2C(=O)OCc3cc(Cl)ccc32)CC1)Nc1ccc2ncccc2c1,71.9%,148 nM
CCn1c2ccccc2c2cc(NC(=O)CN3CCC(N4C(=O)OCc5cccc(C)c54)CC3)ccc21,96.9%,50 nM

SMILES,inhibition [1],IC50 [2]
O=C(CN1CCC(N2C(=O)OCc3cc(Cl)ccc32)CC1)Nc1ccc2c(c1)-c1ccccc1C2O (stereo not given),100%,8 nM
O=C(CN1CCC(N2C(=O)OCc3cc(Cl)ccc32)CC1)Nc1ccc(Oc2ccccc2)cc1,99.2%,60.7 nM
N#Cc1ccc(NC(=O)CN2CCC(N3C(=O)OCc4cc(Cl)ccc43)CC2)cc1,91.5%,199 nM
COC(=O)c1ccccc1NC(=O)CN1CCC(N2C(=O)OCc3cc(Cl)ccc32)CC1,–,> 1000 nM
CC(=O)c1ccc(NC(=O)CN2CCC(N3C(=O)OCc4cc(C)ccc43)CC2)cc1,89.4%,26 nM
Cc1cccc2c1N(C1CCN(CC(=O)Nc3ccccc3C(=O)c3ccccc3)CC1)C(=O)OC2,–,> 1000 nM
Cc1cccc2c1N(C1CCN(CC(=O)Nc3ccc(C(=O)c4ccccc4)cc3)CC1)C(=O)OC2,100%,39.6 nM
COC(=O)c1ccccc1NC(=O)CN1CCC(N2C(=O)OCc3ccccc32)CC1,–,> 1000 nM
O=C(CN1CCC(N2C(=O)OCc3ccccc32)CC1)Nc1ccccc1C(=O)c1ccccc1,–,> 1000 nM
O=C(CN1CCC(N2C(=O)OCc3ccccc32)CC1)Nc1ccc2c(c1)-c1ccccc1C2O (stereo not given),96.1%,8.7 nM
O=C(CN1CCC(N2C(=O)OCc3ccccc32)CC1)Nc1ccc(Oc2ccccc2)cc1,100%,20 nM
CC(=O)c1ccc(NC(=O)CN2CCC(N3C(=O)OCc4cc(Cl)ccc43)CC2)cc1,99.9%,21 nM
CCn1c2ccccc2c2cc(NC(=O)CN3CCC(N4C(=O)OCc5cccc(OC)c54)CC3)ccc21,19.2%,765 nM
CC(=O)c1ccc(NC(=O)CN2CCC(N3C(=O)OCc4ccccc43)CC2)cc1,95.4%,17.3 nM
Cn1c2ccccc2c2cc(NC(=O)CN3CCC(N4C(=O)OCc5ccccc54)CC3)ccc21,88.7%,9.6 nM
CCn1c2ccccc2c2cc(NC(=O)CN3CCC(N4C(=O)OCc5cc(Cl)ccc54)CC3)ccc21,99.3%,100 nM
Cc1cccc2c1N(C1CCN(CC(=O)Nc3ccc4c(c3)-c3ccccc3C4O)CC1)C(=O)OC2 (stereo not given),100%,30 nM
O=C(CN1CCC(N2C(=O)OCc3cc(Cl)ccc32)CC1)Nc1ccc2c(c1)C(=O)c1ccccc1-2,94%,69 nM
O=C(CN1CCC(N2C(=O)OCc3cc(Cl)ccc32)CC1)Nc1ccc(C(=O)c2ccccc2)cc1,97.4%,11.2 nM
Cc1cccc2c1N(C1CCN(CC(=O)Nc3ccccc3)CC1)C(=O)OC2,–,> 1000 nM
